The list is not random: actives were taken first. Their share in the collection is about 0.9%.
RGS7-Gao reg = human RGS7-Galphao interaction regulation | 220,000 compounds, 0.35% hits | Multiplexed bead flow cytometry, RGS7-Galphao binding; actives lie on both sides | binding response (% of control), % at 10 µM; in the data active = binding response below about 49% or above about 150%; inconclusive = no clear call, values can overlap the other calls; inactive = in between;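 note: fluorescent Galphao held in activated GDP-AlF4 state binding bead-coupled RGS7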
ABCB1 inh = inhibitors of human ABCB1 transporter, ABCG2 counter-screen; P08183; CCRF-Adr cells, JC-1 efflux, flow cytometry; inhibition, % at 6.6 µM; 190,000 compounds, 0.067% hits; in the data active = inhibition above about 40%;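 note: 0% = vehicle and 100% = reference inhibitor; higher value means more JC-1 retained so stronger ABCB1 efflux block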
RGS4-Gao reg = modulates binding of RGS4 to human Galphao; AID 1415; Multiplexed bead flow cytometry; actives lie on both sides; 220,000 compounds, 0.33% hits; binding response (% of control), % at 10 µM; in the data active = binding response below about 49% or above about 150%; inactive = in between;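 note: fluorescent Galphao activated with aluminum fluoride binding bead-coupled RGS4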
ABCG2 inh = inhibitors of human ABCG2 transporter, ABCB1 counter-screen. Q9UNQ0. IgMXP3 cells, JC-1 efflux, flow cytometry. AID 1325. inhibition, % at 6.6 µM. 190,000 compounds, 0.1% hits;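 active = inhibition above 80%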;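 note: 0% = DMSO and 100% = nicardipine control wells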
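Incubation: cells with compound and JC-1, 10 min at 25 °C, rotating, no wash / Test system: IgMXP3 (ABCG2) plus far-red-tagged CCRF-Adr (ABCB1) cells / Compound dosing: one concentration, 6.6 µM final / Also added: JC-1 fluorescent substrate / Evaluation: efflux inhibition in percent versus controls / Detection: flow cytometry, 530 nm JC-1 signal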
RGS16-Gao HTS = RGS16-Galphao interaction regulator (human). 220,000 compounds, 0.38% hits. bead-based flow cytometry RGS16-Galphao binding, fluorescence; actives lie on both sides. binding response (% of control), % at 10 µM. O15492+P09471;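 note: Galphao activated by GDP with aluminum fluoride before binding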
RGS8-Gao = modulates binding of RGS8 to human Galphao; P09471; multiplexed bead flow cytometry; actives lie on both sides; response (percent of control binding), % at 10 µM; 220,000 compounds, 0.34% hits; in the data active = response below about 60% or above about 140%; inactive = in between;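 note: Galphao activated as the GDP aluminium fluoride complex binding bead-coupled RGS8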
RGS4-Gao HTS = regulators of human RGS4-Galphao interaction; shares compounds with RGS16-Gao HTS; multiplexed bead flow cytometry, RGS–Galpha-o binding; RGS4–Galpha-o binding response, % at 10 µM; 1,600 compounds, 99% hits;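 note: fluorescently labeled Galpha-o bound to GDP with aluminium fluoride binding biotinylated RGS beads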
Avidin counter = interferes with biotinylated probe binding to avidin beads; shares compounds with RGS16-Gao HTS; streptavidin beads, fluorescein-biotin binding, flow cytometry; inhibition, % at 10 µM; 1,700 tested, under 10 active;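 active = inhibition above 50%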;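 note: median green fluorescence of gated singlet beads compared with DMSO control wells; 0% = DMSO wells and 100% = complete loss of bead fluorescence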
RGS8-Gao confirm = confirmation of regulators of human RGS8-Galphao interaction | shares compounds with RGS16-Gao HTS | bead-based flow cytometry RGS8-Galphao binding, fluorescence; actives lie on both sides | binding response (% of control), % at 10 µM | 1,700 compounds, 3% hits; in the data active = binding response below about 72% or above about 130%; inactive = in between;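 note: Galphao activated as GDP AlF4 complex before binding bead RGS8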
RGS7-Gao confirm = RGS7-Galphao interaction regulation, single point confirmation; bead-based flow cytometry RGS7-Galphao binding; actives lie on both sides; 1,700 compounds, 7.8% hits; AID 1837; shares compounds with RGS16-Gao HTS; response (percent of control binding), % at 10 µM; in the data active = response below about 75% or above about 130%; inactive = in between;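 note: fluorescent Galphao activated with GDP and aluminum fluoride binding bead-coupled RGS7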
RGS16-Gao single = confirmation of regulators of human RGS16-Galphao interaction; shares compounds with RGS16-Gao HTS; bead-based flow cytometry, RGS16-Galphao binding; actives lie on both sides; response (% of control binding), % at 10 µM; 1,700 compounds, 4% hits; AID 1838; in the data active = response below about 74% or above about 130%; inactive = in between;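 note: Galphao activated as the GDP aluminium fluoride complex binding bead-coupled RGS16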
RGS4-Gao single = RGS4-Galphao interaction regulation, single point confirmation | shares compounds with RGS16-Gao HTS | RGS4-Galphao binding, multiplexed bead flow cytometry; actives lie on both sides | binding response (% of control), % at 10 µM | 1,700 compounds, 4% hits; in the data active = binding response below about 74% or above about 130%; inactive = in between
RGS19-Gao conf = RGS19-Galphao interaction regulation, single point confirmation; shares compounds with RGS16-Gao HTS; bead-based flow cytometry RGS19-Galphao binding; actives lie on both sides; response (percent of control binding), % at 10 µM; 1,700 compounds, 5% hits; AID 1841; in the data active = response below about 50% or above about 160%; inactive = in between;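 note: 100% = no compound control and 0% = blank background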
Active calls of the source: *; i = inactive; ? = inconclusive; · = not tested or not shown; [ ] = another dose, or the depositor's remark. Unless noted, the rule behind the calls is not given here.

SMILES	RGS7-Gao reg	ABCB1 inh	RGS4-Gao reg	ABCG2 inh	RGS16-Gao HTS	RGS8-Gao	RGS4-Gao HTS	Avidin counter	RGS8-Gao confirm	RGS7-Gao confirm	RGS16-Gao single	RGS4-Gao single	RGS19-Gao conf
CC(C)(C)c1nc(NCCN2CCOCC2)c2nnn(Cc3ccccc3Cl)c2n1	125.2	1.2	128.7	1.3	342.3	153.1*[activator]	128.7*	10.1	98.5	70.3*	92.0	76.6	84.1
CCN(CC)S(=O)(=O)c1cccc(C(=O)N/N=C/c2ccc(O)c(O)c2O)c1	31.4*	-0.8	43.1*	-4.0	-60.7	50.8*	·	0.9	63.6*	60.7*	57.2*	63.4*	15.6*
CCC12CN3CCN(CC(C3)/C1=N\NC(=O)c1ccc(F)cc1)C2	43.1*	-0.4	42.0*	-0.5	38.5	54.6*	·	-0.6	99.2	99.3	98.1	97.9	97.3
COc1ccc(OC)c(C(=O)Cn2c3[n+](c4ccc(C(F)(F)F)cc42)CCCCC3)c1	111.7	6.5	106.5	2.7	101.9	102.2	·	·	·	·	·	·	·
Cc1[nH]n(-c2ccccc2)c(=S)c1C=NCCCN=Cc1c(C)[nH]n(-c2ccccc2)c1=S	94.7	·	92.0	-6.9	-0.3*	52.1*	92.0*	0.5	84.0	113.1	74.2*	97.8	47.0*
O=C(Nc1ccc(Cl)c(Cl)c1)Nc1ccc(Br)cc1F	100.0	-0.3	97.5	-3.8	103.5	102.1	·	·	·	·	·	·	·
CCOC(=O)N=Nc1c(O)n(C)c2ccccc12	185.7*[activator]	1.2	137.2	25.5	92.6	96.8	137.2*	1.0	100.3	65.5*	92.0	71.8*	102.1
O=C(O)COc1ccccc1/C=N/NC(=O)Cc1csc(Nc2cccc(C(F)(F)F)c2)n1	?	-0.1	38.8*	0.5	32.1	39.9*	·	-1.0	104.5	103.2	105.0	101.2	107.6
N=C1C2=C3Sc4ccccc4N3CCCC2=NN1c1cccc(S(=O)(=O)O)c1	?	·	-11.4*	·	-6.4*	8.6*	·	-1.2	99.9	96.6	99.6	98.8	85.3
Cc1cc(C)c(-c2cc(NC(=O)COC(=O)c3ccc(CO)cc3)n(-c3ccccc3)n2)cc1C	105.8	1.3	105.3	9.9	106.5	104.2	·	·	·	·	·	·	·
COc1ccc(S(=O)(=O)N(C)c2c(C)n(C)n(-c3ccccc3)c2=O)cc1OC	203.1*[activator]	0.6	119.2	3.0	104.7	100.3	119.2*	2.6	92.0	66.8*	74.1*	71.3*	49.6*
COc1ccc(CC(=O)NCCC(C)C)cc1S(=O)(=O)N1CCOCC1	100.0	-0.1	93.5	-1.6	106.0	94.8	·	·	·	·	·	·	·
Cn1cccc1C(=O)OCC(=O)N1CC(=O)Nc2ccccc21	112.9	0.8	103.7	2.7	110.2	104.4	·	·	·	·	·	·	·
Cc1ccc(N/C(CSC(N)=O)=N/S(=O)(=O)c2ccccc2)cc1	90.0	-0.2	80.4	-0.1	-139.2	78.0	·	·	·	·	·	·	·
COc1ccc(NC(=O)CN(c2ccc([N+](=O)[O-])cc2)S(=O)(=O)c2ccccc2)c(OC)c1	100.8	5.2	100.5	22.6	106.5	102.9	·	·	·	·	·	·	·
CC1CCN(C(=O)c2cccc(S(=O)(=O)N3CCCCC3)c2)CC1	102.3	0.7	104.0	7.0	112.7	105.3	·	·	·	·	·	·	·
CC(=O)c1cccc(NS(=O)(=O)c2ccc(N/C=C\C(=O)c3ccc(C)cc3)cc2)c1	264.4*[activator]	-0.1	138.1	0.1	114.4	89.7	138.1*	·	·	·	·	·	·
Cc1c(Br)c(C(F)(F)F)nn1CC(=O)NCc1ccccc1	110.3	0.1	108.8	10.1	202.9*[activator]	127.0	108.8*	-1.4	102.2	100.9	101.8	101.7	90.0
COCc1nnc(NC(=O)c2ccc(NC(C)=O)cc2)s1	53.2	0.2	45.9*	-0.8	50.2	63.9	·	-2.3	103.7	100.3	108.0	100.3	81.3
CC1CCC2(CC1)NC(=S)N(c1ccccc1)N2 (configuration not stated)	170.6*[activator]	0.1	139.5	0.2	104.8	101.7	139.5*	-0.5	94.2	94.3	92.5	95.1	98.2
CN1CCN(C2=C(Cl)C(=O)C(c3cnc(N4CCCCC4)s3)=C(Cl)C2=O)CC1	76.4	-1.3	70.1	-4.5	14.1*	63.6	70.1*	-0.4	27.5*	18.2*	-8.3*	63.1*	-8.1*
CN(CC(O)Cn1cnc2c1c(=O)n(C)c(=O)n2C)c1ccccc1 (configuration not stated)	100.3	0.5	103.8	4.7	113.1	106.1	·	·	·	·	·	·	·
COC(=O)C1CCN(c2ccc(Cl)nn2)CC1	97.5	2.0	102.2	10.0	99.5	99.6	·	·	·	·	·	·	·
CC1=CC(=O)C=C(C)C1=NOc1ccccc1[N+](=O)[O-]	101.2	0.2	101.9	2.8	99.2	100.0	·	·	·	·	·	·	·
CC(=O)NS(=O)(=O)c1cccnc1Nc1cccc(Cl)c1C	98.9	0.5	97.1	0.4	101.2	102.0	·	·	·	·	·	·	·
CC(=O)Nc1cccc(NS(=O)(=O)c2ccccc2[N+](=O)[O-])c1	95.4	1.0	97.1	2.6	108.0	98.2	·	·	·	·	·	·	·
CC(C)C(=O)NC(=S)N(Cc1ccccc1)Cc1ccccc1	106.1	-1.4	106.5	-13.1	184.0*[activator]	123.5	106.5*	-1.2	101.3	62.5*	88.1	70.3*	170.5*[activator]
O=C(Nc1ccc(Cl)c(Cl)c1)Nc1ccccc1O	?	·	13.2*	·	16.5*	38.7*	·	-1.1	94.5	70.3*	86.8	85.4	65.6
Cc1cc(-n2c(=O)c(C#N)cc3c(=O)n4ccccc4nc32)no1	86.0	0.2	88.5	1.9	-3.0*	81.4	88.5*	·	·	·	·	·	·
